Assay results reported in ChEMBL document CHEMBL1139894, “Withanolides with phytotoxic activity from Jaborosa caulescens var. caulescens and J. caulescens var. bipinnatifida 1” (2007).

Legend:
Type in all cases: functional
Lactuca sativa [1] = assay: Phytotoxic activity against Latuca sativa assessed as radicle length elongation at 15 ppm
Procedure, shortened: (§1)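 Radicle length of treated seedlings was compared with untreated controls and reported as the percentage difference from the control, which is set to zero. Negative values mean inhibition and positive values mean stimulation. Germination and root length were also compared between treated and control seeds using Student's t-test (p < 0.05).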

Lactuca sativa [2] = assay: Phytotoxic activity against Latuca sativa assessed as radicle length elongation at 150 ppm; procedure, shortened: as §1
Lactuca sativa [3] = assay: Phytotoxic activity against Latuca sativa assessed as radicle length elongation at 400 ppm; procedure, shortened: as §1
Avena sativa [4] = assay: Phytotoxic activity against Avena sativa assessed as radicle length elongation at 15 ppm; procedure, shortened: as §1
Avena sativa [5] = assay: Phytotoxic activity against Avena sativa assessed as radicle length elongation at 150 ppm; procedure, shortened: as §1
Avena sativa [6] = assay: Phytotoxic activity against Avena sativa assessed as radicle length elongation at 400 ppm; procedure, shortened: as §1

Compound | Activity (Lactuca sativa [1]) | Activity (Lactuca sativa [2]) | Activity (Lactuca sativa [3]) | Activity (Avena sativa [4]) | Activity (Avena sativa [5]) | Activity (Avena sativa [6])
CCO[C@@]12C[C@H]3[C@@H](C[C@@H](O)[C@@]4(Cl)CC=CC(=O)[C@]34C)[C@@H]3CC[C@@](O)([C@H](C)[C@@H]([C@@H]4OC(=O)C(C)=C4C)O1)[C@]32C [12-O-ETHYLJABOROSALACTONE 42] | 2.7% | -25.7% | -65.1% | 3.5% | -11.2% | -32.2%
CO[C@@]12C[C@H]3[C@@H](C[C@H]4O[C@]45CC=CC(=O)[C@]35C)[C@@H]3CC[C@@](O)([C@@H]([C@H]4CC(C)=C(C)C(=O)O4)CO1)[C@]32C [12-O-METHYLJABOROSALACTONE 38] | -8.7% | -22.7% | -74.7% | 15.3% | 1.5% | -24.5%
CC1=C(C)C(=O)O[C@@H]([C@H]2CO[C@@]3(O)C[C@H]4[C@@H](C[C@H]5O[C@]56CC=CC(=O)[C@]46C)[C@@H]4CC[C@]2(O)[C@]43C)C1 [JABOROSALACTONE] | -1.6% | -46.2% | -58.6% | -13.9% | 2.4% | -36.5%
CC1=C(C)[C@H]([C@H]2O[C@@]3(O)C[C@H]4[C@@H](C[C@@H](O)[C@@]5(O)CC=CC(=O)[C@]45C)[C@@H]4CC[C@@](O)([C@@H]2C)[C@]43C)OC1=O [JABOROTETROL] | -3.9% | -5.5% | -4% | -10.2% | 2.7% | -5.9%
CC1=C(C)[C@H]([C@H]2O[C@@]3(O)C[C@H]4[C@@H](C[C@H]5O[C@]56CC=CC(=O)[C@]46C)[C@@H]4CC[C@@](O)([C@@H]2C)[C@]43C)OC1=O [TRECHONOLIDE A] | 3.7% | -8.4% | 2.5% | 2.5% | -11.7% | 4%
